Smad3 inh: inhibitors of human Smad3 transcription factor binding | P84022 | TR-FRET Smad3/Dy647-FoxH1 peptide binding, europium anti-His | inhibition, % at 25 µM | 0.29% of 88,000 active | AID 630;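 active means compounds that reduce the energy-transfer binding signal between the protein and its labelled peptide by more than half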
Target sequence (P84022 whole entry, looked up): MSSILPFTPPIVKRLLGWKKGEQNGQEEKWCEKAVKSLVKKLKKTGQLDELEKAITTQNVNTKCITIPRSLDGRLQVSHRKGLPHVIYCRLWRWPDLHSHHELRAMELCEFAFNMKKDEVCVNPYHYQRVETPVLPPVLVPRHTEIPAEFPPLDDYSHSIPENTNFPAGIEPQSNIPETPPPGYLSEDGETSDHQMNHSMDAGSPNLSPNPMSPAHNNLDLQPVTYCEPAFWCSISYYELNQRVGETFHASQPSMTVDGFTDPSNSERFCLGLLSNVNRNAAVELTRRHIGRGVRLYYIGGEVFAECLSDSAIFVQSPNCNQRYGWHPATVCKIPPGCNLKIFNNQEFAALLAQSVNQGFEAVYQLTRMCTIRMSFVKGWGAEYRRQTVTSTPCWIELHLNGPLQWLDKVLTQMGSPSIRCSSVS
Rev-RRE block: inhibitors of HIV-1 Rev-RRE RNA interaction; P05866; Rev peptide-RRE RNA binding, FRET; inhibition, % at 8 µM; 0.79% of 97,000 active; AID 704;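 active means inhibition above the screen-wide mean plus 3 SD, cut at about 35% in these data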
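Assay system: labelled RRE RNA duplex and labelled Rev peptide / Medium: HEPES pH 7.5 salt buffer with EDTA / Reagent: labelled Rev peptide / Schedule: 5 + 15 min at 25 °C / Signal: FRET, excitation 480 nm, emission 540 nm donor and 671 nm acceptor / Benchmarks: DMSO and neomycin B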
ERb coact inh: blocks coactivator binding to human estrogen receptor beta. TR-FRET ER-beta LBD / SRC1-Cy5 peptide binding; receptor agonist-loaded with 1 µM estradiol. inhibition, % at 25.6 µM. 1.3% of 86,000 active. AID 633;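 active means compounds whose percent inhibition of the receptor-coactivator binding signal exceeds about 50% in the single-dose screen, limit read from the data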
ERa SRC1 inh: ER-alpha (human) coactivator binding inhibition. P03372. TR-FRET ER-alpha LBD / SRC-1 peptide, estradiol-bound. inhibition, % at 25.6 µM. 1.7% of 86,000 active; in the data active means inhibition above about 50%
FAK inh: inhibitors of human focal adhesion kinase; biochemical FAK kinase activity assay; AID 727; 0.84% of 97,000 active; inhibition, %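 (tested at 7 µM)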
ERa SRC1 pot: ER-alpha (human) coactivator binding potentiation; coactivator binding (% of control), % at 25.6 µM; P03372; 1.3% of 86,000 active; TR-FRET ERalpha-LBD/SRC-Cy5 coactivator binding, 2 h; 100 = basal binding, no effect; in the data active means activity above about 200%;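 further: binding measured in presence of low estradiol as agonist stimulus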
FAK inh conf: confirmation of human focal adhesion kinase (FAK) inhibitors; shares compounds with FAK inh; FAK kinase biochemical inhibition assay; inhibition, % at 7 µM; 28% of 750 active; AID 794
Numbers stand for hits; – = inactive; · = not tested or not shown; [ ] = dose if it differs, or a comment. Only some compounds are listed: those with a hit (about 4% of all), similar ones and a draw of the others. Unless noted, no stated cut-off is given here; in the data, active means inhibition above about 19%; inactive means the rest.

SMILES	Smad3 inh	Rev-RRE block	ERb coact inh	ERa SRC1 inh	FAK inh	ERa SRC1 pot	FAK inh conf
COC(=O)/C=c1/sc2nc3ccccc3n2c1=O	–	–	–	–	–	–	·
O=CN1CCN(C[C@H](O)CN2CCCCC2)CC1	–	·	·	·	·	·	·
O=C1Cc2ccccc2C(=O)N1CCc1ccccc1	·	–	·	·	39.8	·	37.0
O=C(NCCc1c[nH]c2ccccc12)C1CCN(c2nnc(N3CCCC3=O)s2)CC1	–	–	–	–	36.0	–	31.1
CCCSC1=N/C(=C\C=C\c2ccco2)C(=O)S1	–	–	63	75[fluorescence artefact?]	25	–	–
COC(=O)c1ccc(-c2ccco2)n1Cc1cccc(C)c1	–	–	–	–	–	–	·
CSc1nc(N(C)CCO)c2sc3nc(-c4ccco4)c4c(c3c2n1)CCC4	·	–	·	·	35.8	·	–
CCNC(=O)C1CC(=O)N(CC)C(=Nc2cc(Cl)c(O)c(Cl)c2)S1 (stereo not given)	–	–	–	–	–	–	·
Cc1cc(C)n2nc(C(=O)Nc3ccc4c(c3)OCO4)nc2n1	–	–	–	59[fluorescence artefact?]	93	–	–
O=C(C1COc2ccccc2O1)N1CCc2ccccc21 (stereo not given)	–	–	–	–	24.1	344.8[fluorescence artefact?]	–
O=C(NNC(=O)c1cc2cc3ccccc3nc2s1)c1cccc(Cl)c1	·	–	·	·	30.3	·	–
Cc1cc2c(c(SCC(=O)NCCc3ccccc3)n1)C(=O)OC2	–	–	–	–	–	–	·
C=C(C)CNCCN	–	·	·	·	·	·	·
O=[N+]([O-])c1cccc(/C=N/Nc2ccc3ccccc3n2)c1O	–	·	·	·	·	·	·
Cc1ccc(CNc2oc(COc3ccccc3Cl)nc2C#N)cc1	–	–	–	–	–	–	·
COc1ccccc1NCc1nnc(SCC(=O)N/N=C/c2ccco2)n1-c1ccc(Cl)cc1Cl	·	–	·	·	–	·	·
C[N+]1(CCC[N+]2(C)C[C@@H]3[C@H](C2)[C@@H]2C=C[C@H]3CC2)CCOCC1 (stereo not given in full)	–	·	·	·	·	·	·
O[C@@H](c1cc(-c2ccccc2)nc2c1ccc1ccccc12)[C@@H]1CCCCN1	–	·	·	·	·	·	·
O=c1oc(-c2ccc(Br)o2)nc2ccccc12	–	–	–	–	35.2	–	37.2
COc1ccc(Br)cc1CNc1ccc(O)cc1	–	–	–	–	46.7	–	–
Cc1cc(S(=O)(=O)Nc2ccccc2C(=O)O)ccc1Cl	–	–	–	–	–	–	·
O=C(O)C1CCCCC1C(=O)NCCc1c[nH]c2ccccc12 (stereo not given)	–	–	–	–	–	–	·
CCN(CC)CCn1c2ccccc2c2cnc(N)c(C#N)c21	–	–	–	–	39.9	–	–
CCn1c(=O)c(C(=O)Nc2nc3ccccc3[nH]2)c(O)c2ccccc21	·	–	·	·	23.5	·	20.9
Cc1ccc(N(C(=O)Cc2c[nH]c3ccccc23)C(C(=O)NC2CCCCC2)c2ccco2)cc1 (stereo not given)	·	–	·	·	–	·	·
SMILES	Smad3 inh	Rev-RRE block	ERb coact inh	ERa SRC1 inh	FAK inh	ERa SRC1 pot	FAK inh conf
Cc1cc2c(cc1C)NC(c1cccnc1)C1=C(CC(C)(C)CC1=O)N2 (stereo not given)	–	–	–	–	–	–	·
Cn1c(C(=O)N2CCN(C(=O)c3ccco3)CC2)cc2c(=O)n(C)c3ccccc3c21	–	–	–	–	18.8	–	–
COc1cc(C2Nc3ccc4ncccc4c3C3=C2C(=O)CCC3)cc(OC)c1O (stereo not given)	–	–	–	–	47.9	–	28.8
Cc1ccc(NC(=O)COc2ccc(/C=N/NC(=O)CSCc3ccccc3)cc2)cc1	·	–	·	·	20.2	·	–
O=C1CCCC2=C1C(c1ccc(Cl)cc1)C1C(=O)c3ccccc3C1=N2 (stereo not given)	·	–	·	·	23	·	–
Nc1ccc(N2CCCCCC2)cc1	–	–	93[fluorescence artefact?]	97[fluorescence artefact?]	28	–	–
Cc1nn(-c2ccccc2)c(Cl)c1/C=N/Nc1ccc(S(=O)(=O)Nc2ccccc2C(=O)O)cc1[N+](=O)[O-]	–	–	64	89	19	–	–
CCCOc1ccc2c3c(c(=O)oc2c1OCCC)CCCC3	–	–	–	–	–	–	·
CCN(CC(=O)O)CC(=O)O	–	·	·	·	·	·	·

From PubChem BioAssay
